Screening data: PubChem BioAssay, several laboratories
Only some compounds are listed: those with a hit (about 2.7% of all), similar ones and a draw of the others.
MC4R antagonist = blocks human MC4R cAMP signaling; MC4R-expressing cells, MTII-stimulated cAMP, LANCE TR-FRET; inhibition, % at 6.5 µM; 360,000 tested, 0.48% active;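 active means inhibition above its plate's cutoff, the mean of tested wells on that plate plus 3 SD, cut at about 29% in these data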;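 further: 0% = Melanotan II alone and 100% = Melanotan II plus saturating MCL0020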
Target sequence (P32245 whole entry, looked up): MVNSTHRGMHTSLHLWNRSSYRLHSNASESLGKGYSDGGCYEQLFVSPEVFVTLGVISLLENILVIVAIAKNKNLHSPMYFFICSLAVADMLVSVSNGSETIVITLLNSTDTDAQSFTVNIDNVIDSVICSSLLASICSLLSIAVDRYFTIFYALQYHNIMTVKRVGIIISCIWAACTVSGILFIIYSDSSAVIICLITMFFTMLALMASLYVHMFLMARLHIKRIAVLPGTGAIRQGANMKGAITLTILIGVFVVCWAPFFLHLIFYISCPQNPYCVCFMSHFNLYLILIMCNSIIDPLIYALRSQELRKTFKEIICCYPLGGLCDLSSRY
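Assay system: human MC4R-expressing U2OS cells; reagent: Melanotan II stimulation of cells; dosing: 6.5 µM single dose; timing: compound 30 min, challenge 1 h, detection 1 h; signal: TR-FRET cAMP assay; replicates: one well per compound, no replicates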
m5-HT2A agonist = agonists of mouse serotonin 5-HT2A receptor (HTR2A). P35363. CHO-K1 mHTR2A beta-arrestin complementation, luminescence; percent of 30 µM serotonin response. activation, % at 7.6 µM. 360,000 tested, 0.66% active;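 active means activation above a run cutoff, the mean activation of all tested compounds plus 3 SD, cut at about 14% in these data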;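 further: 0% = plate median of compound wells and 100% = 30 µM serotonin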
NTR1 agonist = NTR1 (human) agonism; NTR1-U2OS beta-arrestin-GFP spot imaging, agonist mode; activation, % at 20 µM; 330,000 tested, 0.17% active;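 active means activation at or above 40% of the spot to cytoplasm intensity ratio, with at least 20 cells analyzed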;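 further: 0% = DMSO without peptide and 100% = 100 nM NTR1 peptide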
PREPL inh = human PREPL enzyme inhibition; 320,000 tested, 0.68% active; inhibition, % at 5.96 µM; AID 2751; recombinant PREPL, fluorescence polarization activity-based probe; in the data active means inhibition above about 43%;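 further: 0% = enzyme with DMSO and 100% = wells lacking enzyme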
Lipid droplet = modulators of hepatic lipid droplet formation | 240,000 tested, 0.4% active | AML12 mouse hepatocytes, oleate lipid droplets, BODIPY imaging | inhibition, % at 6.5 µM;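 active means lipid droplet intensity inhibited by at least 50%, with more than 500 cells counted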
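Assay system: AML12 mouse liver cells | Compound dosing: One dose, 6.5 µM compound | Read-out basis: Droplet intensity reduction, % inhibition | Measured by: Fluorescence imaging, 20x objective, two fields per well | Schedule: Overnight treatment with compound plus oleate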
MC4R barr agon = agonists of human melanocortin 4 receptor (MC4R) beta-arrestin; activation, % at 8.9 µM; U2OS MC4R beta-arrestin complementation, luminescence; percent of melanotan II response, DMSO zero; 360,000 tested, 0.98% active; AID 540308; P32245;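 active means activation above a per-plate cutoff, the mean activation of sample wells on that plate plus 3 SD, cut at about 8% in these data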
U2OS cAMP counter = U2OS forskolin cAMP inhibition counter-screen; shares compounds with MC4R antagonist; parental U2OS, LANCE TR-FRET; inhibition, % at 6.5 µM; 1,600 tested, 26% active; AID 602193;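 active means mean inhibition over triplicates above the low-control well mean plus 3 SD, set per campaign, cut at about 13% in these data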;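 further: signal is single emission at 671 nm which falls as cellular cAMP rises; 0% = forskolin-stimulated wells and 100% = buffer without forskolin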
MC4R cAMP antag = human MC4R cAMP antagonism confirmation | inhibition, % at 6.5 µM | 1,600 tested, 27% active | MC4R-expressing cells, MTII-stimulated cAMP, TR-FRET | shares compounds with MC4R antagonist | AID 602195; in the data active means inhibition above about 29%;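 further: 0% = agonist stimulated wells alone and 100% = agonist stimulated wells plus saturating reference antagonist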
MC4R barr conf = human MC4R beta-arrestin agonism confirmation | 2,400 tested, 31% active | activation, % at 8.9 µM | U2OS MC4R beta-arrestin recruitment, luminescence; scaled DMSO 0%, Melanotan II 100% | shares compounds with MC4R barr agon;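 active means mean activation across replicates above the hit cutoff set in the earlier primary screen, cut at about 8% in these data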
MOR DOR agonist = OPRM1-OPRD1 heterodimer agonism counter-screen. shares compounds with MC4R barr agon. U2OS PathHunter beta-arrestin, beta-gal luminescence; percent of deltorphin B response, DMSO zero. activation, % at 9.2 µM. 2,400 tested, 5.8% active;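 active means mean activation across replicates exceeds the hit threshold derived in the earlier primary screen, cut at about 18% in these data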;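 further: 100% = deltorphin B at 0.9 µM final and 0% = DMSO alone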
OPRM1 ag = OPRM1 agonism in mouse HTR2A counterscreen; U2OS OPRM1 beta-arrestin PathHunter, luminescence; DMSO 0%, DAMGO 9.3 µM 100%; 2,300 tested, 5.3% active; AID 624380; shares compounds with m5-HT2A agonist; activation, % at 9.3 µM;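 active means mean activation above the mean of DMSO-only wells plus 3 SD, cut at about 0.5% in these data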
HTR2A ag conf = mouse HTR2A agonism confirmed | shares compounds with m5-HT2A agonist | CHO-K1 PathHunter beta-arrestin recruitment, luminescence; DMSO 0%, 30 µM serotonin 100% | activation, % at 7.6 µM | 2,300 tested, 19% active | AID 624381;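 active means mean activation across triplicates above the hit threshold derived in the original primary screen, cut at about 15% in these data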
Starred values were filed as active, the others as inactive; x = no result given.

SMILES	MC4R antagonist	m5-HT2A agonist	NTR1 agonist	PREPL inh	Lipid droplet	MC4R barr agon	U2OS cAMP counter	MC4R cAMP antag	MC4R barr conf	MOR DOR agonist	others
CCCCCCNc1nc(Cl)nc(NC(C)(C)CO)n1	-3	-7	0	4	-16	0	x	x	x	x
Clc1cccc(-c2nc3nc4ccccc4nc3n2Cc2ccccc2)c1	7	0	7	12	1	24*	x	x	1	5
COc1ccc2[nH]c(C(=O)Nc3ccc(F)cc3Br)cc2c1	29*	0	-1	4	2	26*	21*	20	1	5
Cc1cccc(S(=O)(=O)c2c(N)n(/N=C/c3ccccc3)c3nc4ccccc4nc23)c1	8	3	4	4	16	0	x	x	x	x
CC(C)(C)OC(=O)CNC(=O)c1[nH]cnc1C(=O)NCC(=O)OCc1ccccc1	42*	15*	14	4	6	1	3	8	x	x	OPRM1 ag=0;HTR2A ag conf=3
O=C1c2cccc3c2[C@H](CCC3)CN1[C@@H]1CN2CCC1CC2	x	x	-1	11	x	x	x	x	x	x
COc1ccc(CC(=O)Oc2ccc(C(C)(C)C)cc2)cc1S(=O)(=O)N1CCOCC1	32*	-11	2	30	x	-3	12	14	x	x
Cc1noc(C(=O)Nc2cccc(O)c2)c1Cl	29*	0	2	-2	x	1	4	-3	x	x
CC(=O)n1cc(N(C(=O)CCl)c2ccc(Cl)cc2)c2ccccc21	42*	-1	28	2	4	13*	-17	52*	6	51*
O=C(COC(=O)CNC(=O)c1ccccc1)Nc1nc(-c2ccccc2)cs1	25	1	4	-13	-10	-2	x	x	x	x
COc1ccc(-c2oc3ccc(N4CCOCC4)cc3c2C#CC2(O)CCCCC2)cc1	33*	1	25	22	x	19*	6	20	15*	5
Cc1cc(N/N=C/c2ccc(O)cc2O)nc(-c2ccccc2O)n1	3	2	x	19	9	8	x	x	x	x
COc1ccc(C(=O)CSc2nc3ccc([N+](=O)[O-])cc3[nH]2)cc1	-2	-4	2	-6	-4	-1	x	x	x	x
CC(O)CC(=O)OC[C@]12CC[C@H]3[C@@](C)(CC[C@H]4C(C)(C)CCC[C@]34C)[C@@H]1CC(C1=CC(=O)OC1O)O2 (stereo partly specified)	33*	-6	x	x	x	16*	0	23	24*	16
COc1ccc(CC2(CO)CCN(Cc3cccn3-c3ccccn3)CC2)cc1	10	1	-1	21	-7	0	x	x	x	x
Cc1cc(C)c(C#N)c(SCC(=O)Nc2cccc(S(=O)(=O)N3CCCC3)c2)n1	32*	4	6	x	x	10.0*	45*	82*	-1	4
Nc1c(S(=O)(=O)c2ccccc2)c2nc3ccccc3nc2n1/N=C/c1cccc(O)c1	35*	2	21	-21	x	17*	2	13	10*	8
CCOC(=O)c1cc(-c2csc(N/N=C/c3ccccc3Cl)n2)on1	40*	-2	3	5	-16	22*	14*	71*	13*	5
Cc1cccc(C)c1NC(=O)CN1C(=O)S/C(=C\c2cccn2-c2cccc(C(=O)O)c2)C1=O	2	10	0	14	x	-2	x	x	x	x
O/N=C/c1cccc[n+]1CCCCCC[n+]1ccccc1/C=N/O	-3	2	2	x	0	-1	x	x	x	x
COc1ccc(N2CCN(c3ccc(NC(=O)C4CCCCC4)cc3C#N)CC2)cc1	-10	-2	0	3	2	2	x	x	x	x
Cc1ccccc1NC(=O)COC(=O)c1ccc(C)c(S(=O)(=O)N2CCCCC2)c1	0	0	x	x	x	1	x	x	x	x
COc1ccc(OC)c(NC(=O)c2cc(-c3cc(C)cc(C)c3O)n[nH]2)c1	9	-2	12	0	x	20*	x	x	1	6
CC(=O)Nc1cccc(Oc2cc(C#N)c(C#N)cc2N2CCCCCC2)c1	33*	2	5	0	3	0	2	10	x	x
Cc1ccc(-c2nc3c(Cl)cc(C(F)(F)F)cn3c2Cc2ccsc2)cc1	x	-7	x	x	x	x	x	x	x	x
SMILES	MC4R antagonist	m5-HT2A agonist	NTR1 agonist	PREPL inh	Lipid droplet	MC4R barr agon	U2OS cAMP counter	MC4R cAMP antag	MC4R barr conf	MOR DOR agonist	others
CCc1nn(-c2ccccc2)c(=S)c2ccccc12	14	-2	0	-10	0	-2	x	x	x	x
CCCCCCCCCCCCCCCC[n+]1ccc(/C=N/O)cc1	7	5	21	41	-100	20*	x	x	64*	16
C=CCn1c(=NC(=O)c2sc3ccccc3c2Cl)sc2cc(S(N)(=O)=O)ccc21	33*	1	3	-14	-10	16*	4	20	8	2
CC1=CC2=NC(=O)/C(=C\c3cccn3CCOc3cccc(C)c3)C(=N)N2O1	-1	1	2	-23	-16	-1	x	x	x	x
CCCCNc1c(-c2cccc(-c3cc(C(C)=O)cs3)c2)nc2cc(C)ccn12	36*	12	38	29	x	11*	1	9	9.5*	6
Cc1ccc2nc(NC(=O)CN3CCN(c4ccccn4)CC3)sc2c1	8	3	-2	-13	-6	-1	x	x	x	x
C[C@@H]1C(=O)O[C@H]2CC34[C@H]5C[C@@H](C(C)(C)C)[C@]36[C@@H](OC(=O)[C@@H]6O)O[C@@]4(C(=O)O5)[C@]21O (stereo partly specified)	9	0	-2	14	x	0	x	x	x	x
Cc1cccc(C)c1-n1cccc1/C=C1\SC(=S)N(c2cccc(C(=O)O)c2)C1=O	37*	0	4	-7	-7	20*	-3	-14	20*	2
